Measured values as given in ChEMBL document CHEMBL4828732, “Synthesis and biological evaluation of selective survivin inhibitors derived from the MX-106 hydroxyquinoline scaffold” (Eur J Med Chem, 2021).
The source made the active and inactive calls. No cut-off for these calls is given here.

Columns and labels:
[1] = Resistance index, ratio of IC50 for antiproliferation activity against human MDA-MB-435/LCC6MDR cells to IC50 for antiproliferation activity against human MDA-MB-435 cells assessed as cell growth inhibition measured after 72 hrs by MTS assay; type: functional
A-375 [2] = experiment: cells; conditions: Homo sapiens, A-375, 72 h
MDA-MB-435 = experiment: cells; conditions: Homo sapiens, MDA-MB-435, 72 h
RPMI-7951 = experiment: cells; conditions: Homo sapiens, RPMI-7951, 72 h
MDA-MB-453 = experiment: cells; conditions: Homo sapiens, MDA-MB-453, 72 h
SK-BR-3 = experiment: cells; conditions: Homo sapiens, SK-BR-3, 72 h
MDA-MB-435/LCC6MDR1 = experiment: cells; conditions: Homo sapiens, MDA-MB-435, 72 h
A-375 [3] = experiment: Downregulation of survivin protein expression in human A-375 cells measured after 24 hrs by Westernblot analysis; type: functional, cell-based
Summary of the method: (§1)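 A375 cells (2 × 10⁶ per 10-cm dish) attached overnight, then treated 24 h in DMEM with 1, 5 or 10 μM. Lysed in RIPA with protease/phosphatase inhibitors; protein measured by Bradford. 50 μg run on SDS-PAGE, transferred to PVDF, blocked in 5% milk, probed overnight at 4°C for survivin, cleaved PARP, cIAP1, XIAP, Livin, with HRP-GAPDH as loading control; ECL detection.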

A-375 [4] = experiment: Induction of apoptosis in human A-375 cells assessed as increase in cleaved PARP level after 24 hrs by Western blot analysis; type: functional, cell-based; summary of the method: as §1
[5] = Metabolic stability of the compound in mouse liver microsomes assessed as half life at 10 uM incubated for 10 mins in presence of NADPH by UPLC-MS analysis; type: ADME, Microsome
[6] = Metabolic stability of the compound in rat liver microsomes assessed as half life at 10 uM incubated for 10 mins in presence of NADPH by UPLC-MS analysis; type: ADME, Microsome
[7] = Metabolic stability of the compound in human liver microsomes assessed as half life at 10 uM incubated for 10 mins in presence of NADPH by UPLC-MS analysis; type: ADME, Microsome
[8] = Metabolic stability of the compound in mouse liver microsomes assessed as clearance at 10 uM incubated for 10 mins in presence of NADPH by UPLC-MS analysis; type: ADME, Microsome
[9] = Metabolic stability of the compound in rat liver microsomes assessed as clearance at 10 uM incubated for 10 mins in presence of NADPH by UPLC-MS analysis; type: ADME, Microsome
OVCAR-3 = experiment: cells; conditions: Homo sapiens, OVCAR-3, 72 h
OVCAR-8 = experiment: cells; conditions: Homo sapiens, OVCAR-8, 72 h
[10] = Metabolic stability of the compound in human liver microsomes assessed as clearance at 10 uM incubated for 240 mins in presence of NADPH by UPLC-MS analysis; conditions: 4 h

Structure (SMILES)	Ratio IC50 [1]	IC50 (A-375 [2]) [µM]	IC50 (MDA-MB-435) [µM]	IC50 (RPMI-7951) [µM]	IC50 (MDA-MB-453) [µM]	IC50 (SK-BR-3) [µM]	IC50 (MDA-MB-435/LCC6MDR1) [µM]	Activity (A-375 [3])	Activity (A-375 [4])	t1/2 [5] [h]	t1/2 [6] [h]	t1/2 [7] [h]	CLH [8] [µL/min/mg]	CLH [9] [µL/min/mg]	IC50 (OVCAR-3) [µM]	IC50 (OVCAR-8) [µM]	CLH [10] [µL/min/mg]
COc1ccc(-c2cnn(Cc3cc(CN4CCCC4)c(O)c4ncccc34)n2)cc1	0.3	0.9	3.9	0.9	2.2	2.8	1.4										
Oc1c(CN2CCCC2)cc(Cn2ncc(-c3ccccc3Br)n2)c2cccnc12	0.2	0.7	2.4	0.7	3.1	3	0.5										
CC(C)c1ccc(COCc2cc(CN3CCCC3)c(O)c3ncccc23)cc1	0.6	1	3.5	1.1	1.6	2.3	2.1										
COc1ccc(-c2cc(COCc3ccc(C(C)C)cc3)c3cccnc3c2O)cc1	1.6	0.8	1.9	0.6	0.8	1.3	3										
Oc1c(CN2CCCC2)cc(Cn2ncc(-c3ccc(C(F)(F)F)cc3)n2)c2cccnc12	0.3	0.8	4.1	1.6	3.5	3.2	1.1										
N#Cc1ccc(-c2cnn(Cc3cc(CN4CCCC4)c(O)c4ncccc34)n2)cc1	0.3	1	5.9	0.8	4.1	6	1.8										
O=[N+]([O-])c1ccc(-c2cnn(Cc3cc(CN4CCCC4)c(O)c4ncccc34)n2)cc1	0.3	0.7	4.1	0.7	4.1	3.6	1.1										
Oc1c(CN2CCCC2)cc(Cn2ncc(-c3ccc(Br)cc3)n2)c2cccnc12	0.2	0.7	3.1	1.7	3.1	2.7	0.6	Dose-Dependent Effect	Active	0.8	1	1.9	27.8	22.6	1	1.7	12
CC(C)c1ccc(COCc2cc(-c3ccnc4ccccc34)c(O)c3ncccc23)cc1	0.8	0.8	1.2	0.7	1.7	3.1	1										
Oc1c(CN2CCCC2)cc(COC2Cc3ccccc3C2)c2cccnc12	1	1.9	2.2	1.3	2.4	5.9	2.2										
Oc1c(CN2CCCC2)cc(Cn2ncc(-c3ccccc3)n2)c2cccnc12	0.1	2	5	3.1	2.9	4	0.6										
CC(C)c1ccc(-c2cnn(Cc3cc(CN4CCCC4)c(O)c4ncccc34)n2)cc1	0.4	1.1	4.6	2.3	5.9	4.9	1.7										
CC(C)c1ccc(COCc2cc(-c3cncc4ccccc34)c(O)c3ncccc23)cc1	1.6	0.6	0.6	0.5	1.3	1.5	1			1.2	0.6	1.4	19.9	36.7			16.3
Cc1cccc(-c2cc(COCc3ccc(C(C)C)cc3)c3cccnc3c2O)c1	0.6	0.7	1.8	1.1	1.7	3.3	1										
Oc1c(CN2CCCC2)cc(Cn2ncc(-c3ccsc3)n2)c2cccnc12	0.3	1.1	4.8	1.3	2.2	2.7	1.6										
CCN(CC)Cc1cc(Cn2ncc(-c3ccc(C(F)(F)F)cc3)n2)c2cccnc2c1O	0.5	1	3.8	1.9	6.2	4	1.7										
Oc1c(CN2CCCC2)cc(Cn2cnc(-c3ccccc3)c2)c2cccnc12	0.1	2.2	8.9	2.8	3.1	6.9	1.3										
Oc1c(CN2CCNCC2)cc(Cn2ncc(-c3ccc(Br)cc3)n2)c2cccnc12	1.1	0.8	4.7	0.6	2	2.4	5.1										
CC(C)c1ccc(COCc2cc(-c3ccc(C(F)(F)F)cc3)c(O)c3ncccc23)cc1	0.6	0.9	1.9	1.3	4.4	5.7	1.2										
Cc1ccc(-c2cc(COCc3ccc(C(C)C)cc3)c3cccnc3c2O)cc1	1.3	0.8	1.8	0.7	0.9	1.6	2.3										
Oc1c(CN2CCCC2)cc(COC2CCc3ccccc3C2)c2cccnc12 (configuration not stated)	0.4	1	3.3	0.8		3.9	1.3										
Cc1ccc(-c2cnn(Cc3cc(CN4CCCC4)c(O)c4ncccc34)n2)cc1	0.4		2	0.6	2.9	2.9	0.7										
COCC[n+]1c2c(n(Cc3cnccn3)c1C)C(=O)c1ccccc1C2=O.[Br-] [SEPANTRONIUM BROMIDE]	>425						> 1										
CCc1ccc(-c2cnn(Cc3cc(CN4CCCC4)c(O)c4ncccc34)n2)cc1	0.3	0.7	3.2	0.7	3.3	3.3	1										
Oc1c(CN2CCCC2)cc(Cn2ncc(-c3ccc(OCc4ccccc4)cc3)n2)c2cccnc12	0.7	0.9	3.2	0.6	1.8	2.7	2.2										
CC(C)c1ccc(COCc2cc(Br)c(O)c3ncccc23)cc1	0.1	1	2.1	0.8	1.3	5.7	0.2										
Oc1c(CN2CCOCC2)cc(Cn2ncc(-c3ccc(Br)cc3)n2)c2cccnc12	0.4	1	2.4	0.7	2.4	3	0.9										
Oc1c(CN2CCCCCC2)cc(Cn2ncc(-c3ccc(C(F)(F)F)cc3)n2)c2cccnc12	0.5	0.9	3.1	2.1	6.3	4.2	1.6										
CC(C)c1ccc(COCc2cc(-c3ccsc3)c(O)c3ncccc23)cc1	0.9	0.6	1.1	0.5	0.6	0.8	0.9										
Oc1c(CN2CCCCC2)cc(Cn2ncc(-c3ccc(Br)cc3)n2)c2cccnc12	0.5	1	2.2	0.9	1.5	1.9	1.2			0.7	1.3	1.3	35	18	0.5	1.7	17.5
